Measurements from ChEMBL document CHEMBL4382197, “Discovery of QCA570 as an Exceptionally Potent and Efficacious Proteolysis Targeting Chimera (PROTAC) Degrader of the Bromodomain and Extra-Terminal (BET) Proteins Capable of Inducing Complete and Durable Tumor Regression” (J Med Chem, 2018).
Activity calls are given as the source filed them. No cut-off for these calls is given here.

Assays:
RS4-11 [1] = test: Growth inhibition of human RS4:11 cells after 96 hrs by CCK8 assay; type: functional, cell-based; conditions: RS4-11, 96 h
MV4-11 = test: Growth inhibition of human MV4-11 cells after 96 hrs by CCK8 assay; type: functional, cell-based; conditions: MV4-11, 96 h
MOLM-13 = test: Growth inhibition of human MOLM13 cells after 96 hrs by CCK8 assay; type: functional, cell-based; conditions: MOLM-13, 96 h
RS4-11 [2] = test: Induction of apoptosis in human RS4:11 cells assessed as PARP cleavage at 0.1 to 10 nM after 24 hrs by Western blot analysis; type: functional, cell-based
Outline: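 Cells (1.5–2×10^6/well) were treated for 24 h, washed in cold PBS and lysed in RIPA with protease inhibitors. 20 µg lysate was run on 4–20% or 4–12% gels and transferred to PVDF. Blots were probed for cleaved PARP and cleaved caspase 3, with GAPDH as loading control. Detection by ECL.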

[3] = molecular target: T1, Protein cereblon/Bromodomain-containing protein 2/Cullin-4A (Homo sapiens) (UniProt P25440+Q96SW2+Q13619); test: Protac activity at cereblon/cullin 4A/BRD2 in human RS4:11 cells assessed as BRD2 degradation at 0.1 nM after 3 hrs by Western blot analysis; type: cell-based
T1 sequence (P25440 whole entry, looked up): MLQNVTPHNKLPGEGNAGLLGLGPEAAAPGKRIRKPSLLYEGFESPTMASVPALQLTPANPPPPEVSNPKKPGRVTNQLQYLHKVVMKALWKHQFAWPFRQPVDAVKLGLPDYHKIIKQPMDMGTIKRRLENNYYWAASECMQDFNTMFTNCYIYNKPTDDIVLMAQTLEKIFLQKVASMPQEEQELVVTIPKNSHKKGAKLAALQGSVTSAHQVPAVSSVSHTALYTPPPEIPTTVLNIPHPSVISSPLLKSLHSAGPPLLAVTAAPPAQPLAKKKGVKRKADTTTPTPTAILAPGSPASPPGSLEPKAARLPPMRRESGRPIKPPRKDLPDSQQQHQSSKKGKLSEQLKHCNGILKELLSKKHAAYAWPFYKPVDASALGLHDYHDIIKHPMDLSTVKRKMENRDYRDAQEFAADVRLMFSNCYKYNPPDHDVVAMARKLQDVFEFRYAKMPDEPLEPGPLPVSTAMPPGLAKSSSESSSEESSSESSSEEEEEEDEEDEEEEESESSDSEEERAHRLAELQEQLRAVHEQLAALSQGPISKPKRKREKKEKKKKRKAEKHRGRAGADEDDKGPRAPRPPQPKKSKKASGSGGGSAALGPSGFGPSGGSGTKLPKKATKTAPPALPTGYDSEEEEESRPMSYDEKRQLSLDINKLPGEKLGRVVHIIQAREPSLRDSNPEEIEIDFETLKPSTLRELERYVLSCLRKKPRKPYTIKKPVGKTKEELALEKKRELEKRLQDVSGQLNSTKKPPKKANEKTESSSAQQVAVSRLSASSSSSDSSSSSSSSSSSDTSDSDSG
T1 sequence (Q13619 whole entry, looked up): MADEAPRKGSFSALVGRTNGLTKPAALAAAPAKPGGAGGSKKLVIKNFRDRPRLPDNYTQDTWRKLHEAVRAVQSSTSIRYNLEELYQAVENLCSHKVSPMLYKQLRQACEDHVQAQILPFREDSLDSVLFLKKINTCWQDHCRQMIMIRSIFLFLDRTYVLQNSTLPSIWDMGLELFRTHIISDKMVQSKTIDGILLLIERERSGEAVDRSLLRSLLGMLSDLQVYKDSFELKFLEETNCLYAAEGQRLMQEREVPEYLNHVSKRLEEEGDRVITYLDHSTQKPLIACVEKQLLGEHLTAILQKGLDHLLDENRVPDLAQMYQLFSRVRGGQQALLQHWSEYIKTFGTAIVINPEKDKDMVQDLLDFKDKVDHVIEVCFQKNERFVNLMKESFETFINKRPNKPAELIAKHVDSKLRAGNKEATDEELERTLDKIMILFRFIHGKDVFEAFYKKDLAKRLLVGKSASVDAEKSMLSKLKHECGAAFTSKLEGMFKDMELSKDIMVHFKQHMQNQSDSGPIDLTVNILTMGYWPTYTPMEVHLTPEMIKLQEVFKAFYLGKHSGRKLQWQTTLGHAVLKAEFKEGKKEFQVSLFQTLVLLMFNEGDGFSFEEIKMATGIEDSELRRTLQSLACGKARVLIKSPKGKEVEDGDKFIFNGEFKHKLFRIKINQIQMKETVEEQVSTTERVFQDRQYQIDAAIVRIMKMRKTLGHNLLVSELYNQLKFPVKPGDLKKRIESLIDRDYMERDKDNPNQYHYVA
T1 sequence (Q96SW2 whole entry, looked up): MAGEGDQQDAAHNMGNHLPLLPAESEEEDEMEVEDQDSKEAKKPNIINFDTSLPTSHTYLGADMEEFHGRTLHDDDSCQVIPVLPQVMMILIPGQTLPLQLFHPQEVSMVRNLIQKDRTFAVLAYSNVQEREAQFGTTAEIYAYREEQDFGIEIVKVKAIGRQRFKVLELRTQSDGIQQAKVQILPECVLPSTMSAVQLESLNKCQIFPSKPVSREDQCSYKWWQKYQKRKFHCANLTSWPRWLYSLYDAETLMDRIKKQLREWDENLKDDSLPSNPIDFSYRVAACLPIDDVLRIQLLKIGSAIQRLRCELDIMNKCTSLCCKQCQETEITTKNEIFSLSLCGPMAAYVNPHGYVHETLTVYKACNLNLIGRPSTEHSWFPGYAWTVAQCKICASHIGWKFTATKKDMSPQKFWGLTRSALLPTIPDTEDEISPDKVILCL

[4] = molecular target: T2, Protein cereblon/Bromodomain-containing protein 3/Cullin-4A (Homo sapiens) (UniProt Q15059+Q96SW2+Q13619); test: Protac activity at cereblon/cullin 4A/BRD3 in human RS4:11 cells in assessed as BRD3 degradation at 0.1 nM after 3 hrs by Western blot analysis; type: cell-based
T2 sequence (Q13619 whole entry, looked up): as the sequence (Q13619 whole entry, looked up) above
T2 sequence (Q15059 whole entry, looked up): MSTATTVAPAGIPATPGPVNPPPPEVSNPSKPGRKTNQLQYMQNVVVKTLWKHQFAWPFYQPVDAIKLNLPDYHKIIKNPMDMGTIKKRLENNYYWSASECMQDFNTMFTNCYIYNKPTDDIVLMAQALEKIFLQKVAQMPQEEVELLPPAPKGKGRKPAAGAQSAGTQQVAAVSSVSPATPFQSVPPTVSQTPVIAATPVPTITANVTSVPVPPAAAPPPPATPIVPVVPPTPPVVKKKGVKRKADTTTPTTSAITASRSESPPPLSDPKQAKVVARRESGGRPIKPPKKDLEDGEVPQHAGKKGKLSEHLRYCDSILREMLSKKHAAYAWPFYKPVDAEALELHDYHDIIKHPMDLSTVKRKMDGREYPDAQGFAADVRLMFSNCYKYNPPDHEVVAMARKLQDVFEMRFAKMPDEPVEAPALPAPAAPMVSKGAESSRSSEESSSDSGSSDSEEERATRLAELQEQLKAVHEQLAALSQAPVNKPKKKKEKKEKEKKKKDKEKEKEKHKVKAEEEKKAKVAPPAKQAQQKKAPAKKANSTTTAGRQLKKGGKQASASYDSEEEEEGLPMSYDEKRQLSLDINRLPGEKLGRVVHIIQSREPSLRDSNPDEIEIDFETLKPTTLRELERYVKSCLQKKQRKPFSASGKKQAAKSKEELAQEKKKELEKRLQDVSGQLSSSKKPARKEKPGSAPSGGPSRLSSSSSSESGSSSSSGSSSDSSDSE
T2 sequence (Q96SW2 whole entry, looked up): as the sequence (Q96SW2 whole entry, looked up) above

[5] = molecular target: T3, Protein cereblon/Bromodomain-containing protein 4/Cullin-4A (Homo sapiens) (UniProt O60885+Q96SW2+Q13619); test: Protac activity at cereblon/cullin 4A/BRD4 in human RS4:11 cells assessed as BRD4 degradation at 0.1 nM after 3 hrs by Western blot analysis; type: cell-based
[6] = molecular target: Protein cereblon/Bromodomain-containing protein 4/Bromodomain-containing protein 3/Bromodomain-containing protein 2 (Homo sapiens) (UniProt P25440+O60885+Q15059+Q96SW2); test: Protac activity at cereblon/cullin 4A/BET in human RS4:11 cells assessed as reduction in c-myc protein levels at 0.1 nM after 3 hrs by Western blot analysis; type: cell-based
Sequence of Protein cereblon/Bromodomain-containing protein 4/Bromodomain-containing protein 3/Bromodomain-containing protein 2 (Homo sapiens) (P25440 whole entry, looked up, other chains not shown): as the sequence (P25440 whole entry, looked up) above
Sequence of Protein cereblon/Bromodomain-containing protein 4/Bromodomain-containing protein 3/Bromodomain-containing protein 2 (Homo sapiens) (Q15059 whole entry, looked up, other chains not shown): as the sequence (Q15059 whole entry, looked up) above
Sequence of Protein cereblon/Bromodomain-containing protein 4/Bromodomain-containing protein 3/Bromodomain-containing protein 2 (Homo sapiens) (Q96SW2 whole entry, looked up, other chains not shown): as the sequence (Q96SW2 whole entry, looked up) above

[7] = molecular target: Bromodomain-containing protein 4 (Homo sapiens, UniProt O60885)
RS4-11 [8] = test: Induction of apoptosis in human RS4:11 cells assessed as PARP cleavage at 10 uM after 24 hrs by Western blot analysis; type: functional, cell-based
[9] = molecular target: T2, Protein cereblon/Bromodomain-containing protein 3/Cullin-4A (Homo sapiens); test: Protac activity at cereblon/cullin 4A/BRD3 in human RS4:11 cells assessed as BRD3 degradation at 1 to 10 uM after 3 to 24 hrs by Western blot analysis; type: cell-based
Outline: (§1)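 Cells are used within two months of thawing. […] 1.5–2×10^6 cells/well are treated for 3 h or 24 h, then lysed in RIPA with protease inhibitors. 20 µg lysate is blotted to PVDF and probed with rabbit polyclonal anti-BRD2 or anti-BRD3. GAPDH is the loading control, detected by ECL.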

[10] = molecular target: T2, Protein cereblon/Bromodomain-containing protein 3/Cullin-4A (Homo sapiens); test: Protac activity at cereblon/cullin 4A/BRD3 in human MV4-11 cells assessed as BRD3 degradation at 1 to 10 uM after 3 to 24 hrs by Western blot analysis; type: cell-based; outline: as §1
[11] = molecular target: T1, Protein cereblon/Bromodomain-containing protein 2/Cullin-4A (Homo sapiens); test: Protac activity at cereblon/cullin 4A/BRD2 in human RS4:11 cells assessed as BRD2 degradation by Western blot analysis; type: cell-based
[12] = molecular target: T2, Protein cereblon/Bromodomain-containing protein 3/Cullin-4A (Homo sapiens); test: Protac activity at cereblon/cullin 4A/BRD3 in human RS4:11 cells in assessed as BRD3 degradation by Western blot analysis; type: cell-based
[13] = molecular target: T3, Protein cereblon/Bromodomain-containing protein 4/Cullin-4A (Homo sapiens); test: Protac activity at cereblon/cullin 4A/BRD4 in human RS4:11 cells assessed as BRD4 degradation by Western blot analysis; type: cell-based
[14] = molecular target: T1, Protein cereblon/Bromodomain-containing protein 2/Cullin-4A (Homo sapiens); test: Protac activity at cereblon/cullin 4A/BRD2 in human RS4:11 cells assessed as induction of BRD2 degradation at 0.1 to 1 uM after 3 to 24 hrs by Western blot analysis; type: cell-based
[15] = molecular target: T2, Protein cereblon/Bromodomain-containing protein 3/Cullin-4A (Homo sapiens); test: Protac activity at cereblon/cullin 4A/BRD3 in human RS4:11 cells in assessed as BRD3 degradation at 0.1 to 1 uM after 3 to 24 hrs by Western blot analysis; type: cell-based
[16] = molecular target: T3, Protein cereblon/Bromodomain-containing protein 4/Cullin-4A (Homo sapiens); test: Protac activity at cereblon/cullin 4A/BRD4 in human RS4:11 cells assessed as BRD4 degradation at 0.1 to 1 uM after 3 to 24 hrs by Western blot analysis; type: cell-based

SMILES | IC50 (RS4-11 [1]) | IC50 (MV4-11) | IC50 (MOLM-13) | also measured
Cc1nnc2n1Cc1sc(C#Cc3cnn(CCNc4cccc5c4C(=O)N(C4CCC(=O)NC4=O)C5=O)c3)c(Cc3ccccc3)c1OC2 (centres undefined) | 0.379 nM | 0.47 nM | 2.23 nM | Activity (RS4-11 [2]): Active
Cc1nnc2n1Cc1sc(C#Cc3cnn(CCCCNc4cccc5c4C(=O)N(C4CCC(=O)NC4=O)C5=O)c3)c(Cc3ccccc3)c1OC2 (centres undefined) | 0.02 nM | 0.0654 nM | 0.19 nM | Activity [3]: Active; Activity [4]: Active; Activity [5]: Active; Activity [6]: Active; Activity (RS4-11 [2]): Active
Cc1nnc2n1Cc1sc(C#Cc3cnn(CCCCNc4cccc5c4CN(C4CCC(=O)NC4=O)C5=O)c3)c(Cc3ccccc3)c1OC2 (centres undefined) | 0.0012 nM |  | 0.18 nM | 
Cc1sc2c(c1C)COCc1nnc(C)n1-2 |  |  |  | IC50 [7]: 4400 nM; Ki [7]: 1500 nM
Cc1nnc2n1-c1sc(C#N)c(Cc3ccccc3)c1COC2 |  |  |  | IC50 [7]: 720 nM; Ki [7]: 250 nM
Cc1nnc2n1Cc1sc(C#Cc3cnn(CCCNc4cccc5c4CN(C4CCC(=O)NC4=O)C5=O)c3)c(Cc3ccccc3)c1OC2 (centres undefined) | 0.025 nM | 0.035 nM | 0.51 nM | 
Cc1nnc2n1-c1scc(Cc3ccccc3)c1COC2 |  |  |  | IC50 [7]: 2300 nM; Ki [7]: 820 nM
Cc1nnc2n1-c1sc(C#Cc3cnn(C)c3)c(Cc3ccccc3)c1COC2 |  |  |  | Activity (RS4-11 [8]): Active; Activity [9]: Active; Activity [10]: inactive
Cc1nnc2n1Cc1sc(C#Cc3cnn(CCCC#Cc4cccc5c4C(=O)N(C4CCC(=O)NC4=O)C5=O)c3)c(Cc3ccccc3)c1OC2 (centres undefined) | 0.39 nM | 0.72 nM | 1.6 nM | 
Cc1nnc2n1Cc1sc(C#Cc3cnn(COc4cccc5c4C(=O)N(C4CCC(=O)NC4=O)C5=O)c3)c(Cc3ccccc3)c1OC2 (centres undefined) | 20.8 nM | 19.7 nM | 311 nM | Activity [11]: Dose-dependent effect; Activity [12]: Dose-dependent effect; Activity [13]: Dose-dependent effect
Cc1nnc2n1-c1sc(C3CCOCC3)c(Cc3ccccc3)c1COC2 |  |  |  | IC50 [7]: 8100 nM; Ki [7]: 2800 nM
Cc1nnc2n1Cc1sc(C#Cc3cnn(CCCNc4cccc5c4C(=O)N(C4CCC(=O)NC4=O)C5=O)c3)c(Cc3ccccc3)c1OC2 (centres undefined) | 0.038 nM | 0.138 nM | 0.56 nM | Activity [3]: Active; Activity [4]: Active; Activity [5]: Active; Activity (RS4-11 [2]): Active
Cc1nnc2n1Cc1sc(C#Cc3cnn(CCCCCNc4cccc5c4C(=O)N(C4CCC(=O)NC4=O)C5=O)c3)c(Cc3ccccc3)c1OC2 (centres undefined) | 0.02 nM | 0.092 nM | 0.19 nM | Activity [3]: Active; Activity [4]: Active; Activity [5]: Active; Activity [6]: Active; Activity (RS4-11 [2]): Active
Cc1nnc2n1Cc1sc(C#Cc3cnn(CCCC#Cc4cccc5c4CN(C4CCC(=O)N(C)C4=O)C5=O)c3)c(Cc3ccccc3)c1OC2 (centres undefined) | 43.7 nM | 25.8 nM | 183 nM | 
Cc1nnc2n1Cc1sc(C#Cc3cnn(CCCCCc4cccc5c4CN(C4CCC(=O)NC4=O)C5=O)c3)c(Cc3ccccc3)c1OC2 (centres undefined) | 0.081 nM | 0.14 nM | 0.53 nM | 
Cc1nnc2n1Cc1sc(C#Cc3cnn(-c4cccc5c4C(=O)N(C4CCC(=O)NC4=O)C5=O)c3)c(Cc3ccccc3)c1OC2 (centres undefined) | > 1000 nM | > 1000 nM | > 1000 nM | Activity [14]: inactive; Activity [15]: inactive; Activity [16]: inactive
